The results in this text go back to ChEMBL document CHEMBL1122179, “1-(alkylamino)isochromans: hypotensives with peripheral and central activities” (J Med Chem, 1982).

Test [1] concerns Rattus norvegicus. The test is described as follows: Delta BP refers to oral hypotensive activity of compound which is evaluated at 4 hr and 24 hr in restrained, normotensive conscious rats at a dose of 50 mg/kg; -13/-10. The format is functional. Summed up: (§1)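 Female Sprague-Dawley rats, normotensive, restrained in a towel. Blood pressure was read directly via chronic indwelling aortic cannulas exteriorized at the nape, before and 4 and 24 h after an oral dose suspended in carboxymethylcellulose (10 mL/kg). Values from two animals were averaged at each time; a mean change of at least 5 mmHg was taken as significant (p < 0.05).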

Test [2] concerns the target T1, Adrenergic receptor alpha-1 (Rattus norvegicus, UniProt P15823+P23944+P43140).
T1 sequence (P15823 whole entry): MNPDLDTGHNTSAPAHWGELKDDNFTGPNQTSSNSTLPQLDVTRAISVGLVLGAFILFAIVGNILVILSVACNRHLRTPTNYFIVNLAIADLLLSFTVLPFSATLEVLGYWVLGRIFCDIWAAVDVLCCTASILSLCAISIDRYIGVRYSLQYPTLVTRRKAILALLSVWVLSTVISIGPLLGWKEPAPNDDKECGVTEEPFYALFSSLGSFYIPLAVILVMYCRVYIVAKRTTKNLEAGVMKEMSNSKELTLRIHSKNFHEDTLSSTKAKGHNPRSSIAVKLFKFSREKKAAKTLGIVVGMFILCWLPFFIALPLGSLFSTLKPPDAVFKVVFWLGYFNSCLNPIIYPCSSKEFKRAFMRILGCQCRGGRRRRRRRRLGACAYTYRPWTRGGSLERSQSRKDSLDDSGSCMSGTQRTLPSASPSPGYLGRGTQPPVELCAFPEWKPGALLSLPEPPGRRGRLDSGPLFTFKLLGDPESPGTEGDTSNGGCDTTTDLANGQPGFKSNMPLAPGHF
T1 sequence (P23944 whole entry): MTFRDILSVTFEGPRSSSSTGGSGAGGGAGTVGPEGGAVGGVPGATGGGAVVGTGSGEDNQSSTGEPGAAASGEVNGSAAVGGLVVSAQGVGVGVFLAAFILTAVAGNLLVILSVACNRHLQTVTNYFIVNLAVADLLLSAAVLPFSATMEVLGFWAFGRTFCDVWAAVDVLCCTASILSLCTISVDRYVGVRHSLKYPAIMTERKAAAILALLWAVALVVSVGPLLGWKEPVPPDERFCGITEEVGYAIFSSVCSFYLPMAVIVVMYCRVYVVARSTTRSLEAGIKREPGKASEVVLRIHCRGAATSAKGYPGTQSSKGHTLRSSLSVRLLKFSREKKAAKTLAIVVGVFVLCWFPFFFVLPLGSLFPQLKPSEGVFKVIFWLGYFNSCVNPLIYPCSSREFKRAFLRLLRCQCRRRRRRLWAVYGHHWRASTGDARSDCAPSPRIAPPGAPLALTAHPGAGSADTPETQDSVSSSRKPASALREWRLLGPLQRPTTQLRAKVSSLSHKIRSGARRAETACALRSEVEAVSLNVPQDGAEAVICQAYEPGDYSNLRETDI
T1 sequence (P43140 whole entry): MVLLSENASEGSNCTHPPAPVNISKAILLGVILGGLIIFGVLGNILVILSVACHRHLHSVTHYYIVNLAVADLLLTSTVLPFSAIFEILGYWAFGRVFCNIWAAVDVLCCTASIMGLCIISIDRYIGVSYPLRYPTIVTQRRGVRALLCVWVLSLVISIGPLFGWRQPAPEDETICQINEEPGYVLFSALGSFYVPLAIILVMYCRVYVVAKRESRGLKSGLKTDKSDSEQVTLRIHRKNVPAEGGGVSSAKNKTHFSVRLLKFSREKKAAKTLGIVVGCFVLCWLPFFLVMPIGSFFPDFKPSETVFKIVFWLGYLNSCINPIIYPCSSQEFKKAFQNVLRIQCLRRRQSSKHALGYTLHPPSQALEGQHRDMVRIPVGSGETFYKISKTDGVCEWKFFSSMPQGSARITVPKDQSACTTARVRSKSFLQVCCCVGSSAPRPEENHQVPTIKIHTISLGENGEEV
In words: Compound was tested for the inhibition of [3H]prazosin binding […] adrenergic receptor of crude rat brain membrane.

Test [3] deals with T2, Adrenergic receptor alpha-2 (Rattus norvegicus, UniProt P22086+P19328+P22909).
T2 sequence (P22086 whole entry): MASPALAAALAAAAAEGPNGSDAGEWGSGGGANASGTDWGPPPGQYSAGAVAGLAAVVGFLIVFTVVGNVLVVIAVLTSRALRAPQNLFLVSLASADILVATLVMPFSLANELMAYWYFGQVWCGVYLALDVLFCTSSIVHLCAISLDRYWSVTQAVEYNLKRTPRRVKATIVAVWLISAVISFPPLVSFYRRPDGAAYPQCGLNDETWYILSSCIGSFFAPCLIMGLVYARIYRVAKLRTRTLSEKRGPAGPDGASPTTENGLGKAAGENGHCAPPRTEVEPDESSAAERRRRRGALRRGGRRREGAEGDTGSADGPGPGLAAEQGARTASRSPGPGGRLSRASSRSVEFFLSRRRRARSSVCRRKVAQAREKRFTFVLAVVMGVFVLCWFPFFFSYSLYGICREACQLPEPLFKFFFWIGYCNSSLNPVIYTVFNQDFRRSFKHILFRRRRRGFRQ
T2 sequence (P19328 whole entry): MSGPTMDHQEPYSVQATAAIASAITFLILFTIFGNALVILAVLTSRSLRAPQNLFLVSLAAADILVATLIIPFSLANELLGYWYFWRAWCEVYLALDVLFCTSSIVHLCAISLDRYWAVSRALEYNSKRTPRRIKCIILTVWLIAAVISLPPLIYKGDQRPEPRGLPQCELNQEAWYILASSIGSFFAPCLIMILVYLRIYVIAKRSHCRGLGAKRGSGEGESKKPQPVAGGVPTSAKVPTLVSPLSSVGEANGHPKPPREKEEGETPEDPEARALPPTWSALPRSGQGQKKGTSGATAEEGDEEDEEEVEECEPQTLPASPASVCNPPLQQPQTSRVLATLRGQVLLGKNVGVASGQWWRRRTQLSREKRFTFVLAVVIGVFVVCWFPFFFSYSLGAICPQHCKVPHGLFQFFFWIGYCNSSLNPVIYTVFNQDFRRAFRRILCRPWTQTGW
T2 sequence (P22909 whole entry): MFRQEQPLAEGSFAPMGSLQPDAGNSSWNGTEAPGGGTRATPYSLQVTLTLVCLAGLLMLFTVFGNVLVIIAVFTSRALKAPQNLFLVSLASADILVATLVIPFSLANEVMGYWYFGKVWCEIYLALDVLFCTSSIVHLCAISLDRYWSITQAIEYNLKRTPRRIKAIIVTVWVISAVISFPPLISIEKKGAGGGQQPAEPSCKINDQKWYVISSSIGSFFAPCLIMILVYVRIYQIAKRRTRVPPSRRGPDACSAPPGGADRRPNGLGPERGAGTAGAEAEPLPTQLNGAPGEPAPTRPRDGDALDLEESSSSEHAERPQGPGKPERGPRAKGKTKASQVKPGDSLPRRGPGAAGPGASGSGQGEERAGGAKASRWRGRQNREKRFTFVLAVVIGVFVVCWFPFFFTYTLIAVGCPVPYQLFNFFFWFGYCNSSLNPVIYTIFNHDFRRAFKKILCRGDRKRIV
The test is described as follows: Compound was tested for the inhibition of [3H]clonidine binding Alpha-2 adrenergic receptor of crude rat brain membrane.

The subject of test [4] is Rattus norvegicus. The test is described as follows: Delta BP refers to oral hypotensive activity of compound which is evaluated at 4 hr and 24 hr in restrained, normotensive conscious rats at a dose of 50 mg/kg; -17/-20. The format is functional. Summed up: as §1
Test [5] concerns Rattus norvegicus. In words: Delta BP refers to oral hypotensive activity of compound which is evaluated at 4 hr and 24 hr in restrained, normotensive conscious rats at a dose of 50 mg/kg; -24/-5. The test is classed as functional. Summed up: as §1
The subject of test [6] is Rattus norvegicus. In words: Delta BP refers to oral hypotensive activity of compound which is evaluated at 4 hr and 24 hr in restrained, normotensive conscious rats at a dose of 15 mg/kg; -24/-5. The format is functional. Summed up: as §1
The subject of test [7] is Rattus norvegicus. In words: Delta BP refers to oral hypotensive activity of compound which is evaluated at 4 hr and 24 hr in restrained, normotensive conscious rats at a dose of 50 mg/kg; -26/-21. The format is functional. Summed up:
as §1

Test [8] deals with Rattus norvegicus. In words: Delta BP refers to oral hypotensive activity of compound which is evaluated at 4 hr and 24 hr in restrained, normotensive conscious rats at a dose of 50 mg/kg; 1/0. The format is functional. Summed up: as §1
Test [9] deals with Rattus norvegicus. In words: Delta BP refers to oral hypotensive activity of compound which is evaluated at 4 hr and 24 hr in restrained, normotensive conscious rats at a dose of 50 mg/kg; -11/-16. The format is functional. The procedure, abridged: as §1
For test [10], the system named is Rattus norvegicus. The test is described as follows: Delta BP refers to oral hypotensive activity of compound which is evaluated at 4 hr and 24 hr in restrained, normotensive conscious rats at a dose of 50 mg/kg; -17/-9. The format is functional. Summed up: as §1
For test [11], the system named is Rattus norvegicus. The test is described as follows: Delta BP refers to oral hypotensive activity of compound which is evaluated at 4 hr and 24 hr in restrained, normotensive conscious rats at a dose of 50 mg/kg; -12/-5. The test is classed as functional. The procedure, abridged: as §1
The subject of test [12] is Rattus norvegicus. In words: Delta BP refers to oral hypotensive activity of compound which is evaluated at 4 hr and 24 hr in restrained, normotensive conscious rats at a dose of 15 mg/kg; -13/-14. The test is classed as functional. The procedure, abridged: as §1
Test [13] concerns Rattus norvegicus. In words: Delta BP refers to oral hypotensive activity of compound which is evaluated at 4 hr and 24 hr in restrained, normotensive conscious rats at a dose of 50 mg/kg; -16/-10. The test is classed as functional. The following applies: dose 15 mg/kg, in the assay text read “dose of 15 mg/kg” for “dose of 50 mg/kg”. Summed up: as §1
For test [14], the system named is Rattus norvegicus. In words: Delta BP refers to oral hypotensive activity of compound which is evaluated at 4 hr and 24 hr in restrained, normotensive conscious rats at a dose of 50 mg/kg; -19/-19. The format is functional. The procedure, abridged: as §1

The compound `COc1cc2c(cc1OC)C(CCN1CCN(c3ccccc3)CC1)OCC2` (centres undefined) yielded a Delta blood pressure in the test on Rattus norvegicus [1] of -13 mmHg.
As for `COc1cc2c(cc1OC)C(CCN1CCN(c3ccc(F)cc3)CC1)OCCC2` (centres undefined), the values for the Ki in test [2] and in [3] were 4 nM and 307 nM, respectively.
With `COc1cc2c(cc1OC)C(CCN1CCN(c3ccccc3C)CC1)OC(C)(C)C2` (centres undefined), in the test with Rattus norvegicus [4], the Delta blood pressure is recorded as -17 mmHg.
Consider `COc1cc2c(cc1OC)C(CN1CCN(c3ccccc3C)CC1)OCC2` (centres undefined), for which the Delta blood pressure with Rattus norvegicus [5] was -24 mmHg.
In the case of `COc1cc2c(cc1OC)C(C)(CCCN1CCN(c3ccccc3C)CC1)OCC2` (centres undefined), the Delta blood pressure in the test with Rattus norvegicus [6] is recorded as -24 mmHg; with Rattus norvegicus [7] it was -26 mmHg.
In the case of `COc1cc2c(cc1OC)C(CCN1CCN(c3cccc(Cl)c3)CC1)OCC2` (centres undefined), in the test with Rattus norvegicus [8], the Delta blood pressure turned out to be 1 mmHg.
`COc1cc2c(cc1OC)C(C)(CCCN1CCN(c3ccccn3)CC1)OCC2` (centres undefined) gave a Delta blood pressure in the test on Rattus norvegicus [9] of -11 mmHg.
`COc1cc2c(cc1OC)C(C)(CCN1CCN(c3ccccc3)CC1)OCC2` (centres undefined) had a Delta blood pressure in the test with Rattus norvegicus [10] of -17 mmHg.
`COc1cc2c(cc1OC)C(CCN1CCN(c3ccccn3)CC1)OCC2` (centres undefined): the Delta blood pressure is -12 mmHg in the test on Rattus norvegicus [11] and -13 mmHg in the test on Rattus norvegicus [12].
Take `COc1cc2c(cc1OC)C(CCCN1CCN(c3ccccc3)CC1)(c1ccc(F)cc1)OCC2` (centres undefined): the Delta blood pressure with Rattus norvegicus [13] is reported as -16 mmHg; with Rattus norvegicus [14], -19 mmHg.

Usually Ki stands for the dissociation constant of the complex between target and ligand, obtained from inhibition or displacement. Low readings indicate higher affinity, high ones lower affinity.
